Measured values collected from several papers.
Compare with care: the assays were run in different laboratories.
Target: Beta-2 adrenergic receptor (ADRB2, Homo sapiens, UniProt P07550)
Tested at: 10 µM

Compound | test | inhibition
CCN(CC)c1ccc(C2Nc3ccc(C(=O)c4ccccc4)cc3NC3=C2C(=O)CC(C)(C)C3)cc1 (stereo not shown) | ligand displacement, radioligand | 1%
Ic1cccc2cnccc12 | ligand displacement, radioligand | 0%
CCCNc1nc2ccccc2n1Cc1ccc(Cl)cc1 | ligand displacement | -10.2%
O=C1N=C(N2CCCCN2)S/C1=C\c1ccc(F)cc1O | ligand displacement, radioligand | < 10%
CC(=O)N1CCC(c2ccc(C(=O)NC3=NCCN3)cc2C(F)(F)F)CC1 | ligand displacement | -14.2%
O=C(Nc1ccc(S(=O)(=O)N2CCC(Cl)CC2)cc1)c1ccc([N+](=O)[O-])o1 | ligand displacement, radioligand | 17%
O=C(c1ccc(F)cc1)N(Cc1ccccc1)C1CCCCC1 | cell-free assay | 7%
N#Cc1cc(Cn2c(N3CCCC3)nc3ccccc32)ccc1F | ligand displacement | 0%
Oc1cccc(Nc2nc(-c3ccc(F)cc3F)cs2)c1 | cell-free assay | 4%
CN1CCN(c2ccnc(NCCc3ccccc3)n2)CC1 | ligand displacement | -3.49%
